Source: PubChem (The Scripps Research Institute Molecular Screening Center)
In the library only some 3.7% were active in any assay of this set; here they are far more common.
TAAR1 antagonist – antagonists of human TAAR1. CHO RD-HGA16 TAAR1, Fluo-8 calcium fluorescence, antagonist. inhibition, % at 3 µM. 1.5% of 360,000 active. AID 624466;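 active means inhibition above a per-plate cutoff, the mean inhibition of test compounds on that plate plus 3 SD, cut at about 49% in these data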;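 further: 0% = DMSO plus EC80 beta-PEA response and 100% = DMSO alone without agonist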
Target sequence (Q96RJ0 whole entry, looked up): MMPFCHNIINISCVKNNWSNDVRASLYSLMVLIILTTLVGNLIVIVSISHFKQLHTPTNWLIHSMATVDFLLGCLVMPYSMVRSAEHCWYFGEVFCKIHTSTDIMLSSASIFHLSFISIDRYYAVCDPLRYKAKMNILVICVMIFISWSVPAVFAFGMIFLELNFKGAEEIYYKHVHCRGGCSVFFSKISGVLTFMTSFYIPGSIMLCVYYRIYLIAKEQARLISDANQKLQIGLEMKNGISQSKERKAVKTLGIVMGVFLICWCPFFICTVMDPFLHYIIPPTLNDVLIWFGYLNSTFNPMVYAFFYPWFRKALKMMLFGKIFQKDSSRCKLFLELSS
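System: CHO RD-HGA16 cells bearing hTAAR1. Reagent: EC80 β-phenethylamine stimulus. Schedule: seeding 17-24 h prior, 75-min 37 °C, 30-min RT dye loading. Signal: Fluo-8 intracellular calcium dye fluorescence, real-time kinetic reads. Read-out: % inhibition from peak post-agonist over basal fluorescence ratio. Benchmarks: vehicle wells and EC80 agonist wells. Replicates: n of 1.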
HCV NS3 hel inh – HCV NS3 helicase inhibition | NS3 helicase DNA unwinding, Cy5 molecular beacon fluorescence | inhibition, % at 10.9 µM | 0.56% of 290,000 active | AID 1800;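 active means inhibition above the mean of all tested compounds plus 3 SD, set per campaign, cut at about 35% in these data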;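 further: 0% = DMSO wells and 100% = thioflavine S control wells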
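Test system: hepatitis C virus NS3 helicase domain fragment enzyme. Also added: annealed dual-labelled DNA beacon duplex, ATP-started. Timing: 60 min unwinding reaction at 25 °C after ATP addition. Technique: Cy5 fluorescence. Measure: % inhibition of unwinding.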
core dimer inh – blocks dimerization of HCV core protein. 0.33% of 300,000 active. inhibition, % at 5 µM. TR-FRET GST/Flag-core106 dimerization, 1536-well;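 active means inhibition above the mean of all tested compounds plus 3 SD, set per screening campaign, cut at about 45% in these data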
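Assay system – GST-tagged and Flag-tagged HCV core protein residues 1-106 · Quantity – core106 proteins, GST 13.5 nM and Flag 17 nM · Benchmarks – unlabelled core106 and no-GST-core106 wells · Read-out basis – percent inhibition of core106 dimerization signal · Detection – time-resolved FRET, ex 340 nm, em 617 and 671 nm · Schedule – 4 h at 22.5 °C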
TAAR1 ag – human TAAR1 agonism; AID 624467; activation, % at 3 µM; CHO RD-HGA16 TAAR1, Fluo-8 calcium fluorescence; vehicle wells 0%, saturating PEA agonist 100%; Q96RJ0; 0.99% of 360,000 active;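 active means activation above the mean activation of all test compounds in the run plus 3 SD, cut at about 38% in these data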
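Benchmarks: low control DMSO, high control PEA (EC100); System: CHO RD-HGA16 cells carrying human TAAR1 plus Gα16; Detection: Fluo-8 fluorescence, 5 s baseline then 140 s kinetic read; Schedule: 17-24 h plating, Fluo-8 75 min 37 °C, 30 min RT; Read-out basis: % activation from peak over basal fluorescence ratio, DMSO-to-PEA scaled.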
rCAG binder – r(CAG) repeat RNA binding; TO-PRO-1 dye displacement fluorescence; inhibition, % at 3 µM; 1.3% of 370,000 active; AID 651821;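 active means inhibition above the plate cutoff, the mean of all test compounds on that plate plus 3 SD, cut at about 35% in these data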;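 further: 0% = DMSO alone and 100% = 100 µM mitoxantrone as full dye displacement; higher means more dye released from RNA so lower well fluorescence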
TAAR1 nonsel count – counter-screen for TAAR1 antagonists: nonselective antagonists; shares compounds with TAAR1 antagonist; counterscreen cell line, calcium fluorescence, antagonist mode; inhibition, % at 3 µM; 77% of 2,400 active; AID 651780; in the data active means inhibition above about 22%;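 further: CHO-Ga16 host cells stimulated with ATP at an EC80 level; 0% = agonist EC80 plus vehicle and 100% = vehicle without agonist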
TAAR1 ant conf – human TAAR1 antagonism, confirmed; shares compounds with TAAR1 antagonist; TAAR1-expressing cells, fluorescence antagonist read-out; inhibition, % at 3 µM; 40% of 2,400 active; in the data active means inhibition above about 49%;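 further: CHO-Ga16 host cells challenged with agonist PEA near its EC80; 0% = agonist at EC80 plus vehicle and 100% = vehicle with no agonist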
Ga16 nonsel ag – nonselective Ga16 agonism, counter-screen. 18% of 2,400 active. Ga16-expressing cells, calcium fluorescence, agonist counterscreen. shares compounds with TAAR1 antagonist. activation, % at 3 µM; in the data active means activation above about 12%;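 further: 0% = vehicle wells and 100% = saturating stimulus response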
TAAR1 ag counter – TAAR1 agonism, antagonist counter-screen; shares compounds with TAAR1 antagonist; hTAAR1 cell line, fluorescence activation, agonist mode; activation, % at 3 µM; 2% of 2,400 active; in the data active means activation above about 37%;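 further: CHO cells stably expressing TAAR1 with calcium dye readout; 0% = DMSO vehicle and 100% = full agonist response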
An asterisk follows results filed as active; . = no result given.

SMILES	TAAR1 antagonist	HCV NS3 hel inh	core dimer inh	TAAR1 ag	rCAG binder	TAAR1 nonsel count	TAAR1 ant conf	Ga16 nonsel ag	TAAR1 ag counter
COc1ccc(CN(C)C(=O)c2cc(-c3ccc(OC)c(OC)c3)nc3ccccc23)c(OC)c1	80*	-17	.	1	0	26*	49*	4	3
O=C(Nc1c2c(nn1-c1ccccc1)CS(=O)C2)c1ccc(S(=O)(=O)N2CCOCC2)cc1 (configuration not stated)	51*	-4	1	2	-2	5	0	2	7
O=C(NCCCCc1ccccc1)c1cccc(NC(=O)C2CCC2)c1	13	.	.	5	1	.	.	.	.
C[C@@H](C(=O)O)[C@H]1C[C@]1(C)[C@H](NC(=O)OCc1ccccc1)c1ccccc1	75*	24	5	-1	12	6	3	2	-1
CC(C)CN(CC(C)C)C(=O)c1cn(C(C)c2ccccc2)nn1 (configuration not stated)	.	.	.	.	-1	.	.	.	.
O=C(c1cc(-c2cccnc2)nc2ccccc12)N1CCN(S(=O)(=O)c2cccs2)CC1	51*	.	.	17	5	22*	34	6	5
O=C(Cn1nc(-c2ccccc2)ccc1=O)NCCc1ccccc1F	.	.	.	.	2	.	.	.	.
CCCCN1C(=O)N2Cc3cc(OC)ccc3C2CS1(=O)=O (configuration not stated)	.	.	.	.	0	.	.	.	.
N#Cc1ccccc1N1CCN(C(=O)C2CCN(c3ncnc4c3sc3cccc(F)c34)CC2)CC1	.	.	.	.	10	.	.	.	.
COc1ccccc1NC(=O)Nc1nc(CC(=O)N2CCN(c3ccccc3OC)CC2)cs1	69*	.	1	21	4	35*	54*	11	8
Oc1ccccc1N=N/C(=N/Nc1ccccc1O)c1ccccc1	-2	.	-1	1	19	.	.	.	.
CC1CCc2cc(F)ccc2N1C(=O)CSc1nnc2c(n1)[nH]c1ccccc12 (configuration not stated)	56*	-2	17	13	8	34*	58*	7	9
CCOc1ccc(OCCCC(=O)N2CCN(S(=O)(=O)c3ccccc3C#N)CC2)cc1	60*	.	.	25	-1	18	34	10	9
COc1cccc(NC(=O)CN(C)C(=O)c2cc(-c3ccc(F)cc3)nc3ccccc23)c1	75*	.	2	6	12	40*	60*	9	5
CCc1ccc(-c2cc(C(=O)N/N=C/c3ccco3)[nH]n2)cc1	12	-8	-3	4	2	.	.	.	.
Cc1ccccc1CN(C)CC(=O)Nc1cccc(S(=O)(=O)N(C)c2ccccc2)c1	-2	-21	11	-2	3	.	.	.	.
Brc1ccc(-c2nc(N/N=C/c3cccnc3)c3ccccc3n2)cc1	78*	-3	6	15	6	31*	49*	7	4
CC(=O)Nc1ccc(N/C(N)=N/c2nc(C)cc(C)n2)cc1	0	7	-6	1	13	.	.	.	.
CC(C)[C@H](N)C(=O)N[C@H](C(=O)N1CCC2CCN(Cc3ccccc3)CC21)C(C)C (some centres not stated)	8	.	.	3	1	.	.	.	.
COc1ccc(NC(=O)N(C)[C@H]2C[C@H]3c4[nH]c5c(-c6cccc(C)c6)cccc5c4CCN3C(=O)[C@H]2[C@H](C)O)cc1	.	.	.	.	16	.	.	.	.
CC(C)C(=O)N1CCN(c2ccc(NC(=O)COc3ccccc3[N+](=O)[O-])cc2)CC1	73*	5	5	31	-8	55*	76*	20*	21
Cc1ccc(-c2cc(C(=O)Nc3ccccc3C(N)=O)c3ccccc3n2)o1	66*	.	21	23	22	34*	54*	13*	12
COc1cc2oc3cc(C#Cc4ccc(N)cc4)ccc3c(=O)c2cc1OC	52*	.	6	8	30	29*	35	3	7
CC(C)(C)OC(=O)N1CCC(C(=O)Nc2cccc(C(=O)NCCCCc3ccccc3)c2)CC1	66*	.	.	16	0	37*	44	13*	12
Cc1cc(C)c(C(=O)Nc2ccc(S(=O)(=O)Nc3onc(C)c3C)cc2)c(C)c1	14	0	-1	-1	14	.	.	.	.
